Experimental data from ChEMBL document CHEMBL5357066, “Development of Novel Membrane Disrupting Lipoguanidine Compounds Sensitizing Gram-Negative Bacteria to Antibiotics” (ACS Med Chem Lett, 2024).
Converted amounts (≈) assume the structure as drawn.

How the values were obtained:
Acinetobacter baumannii [1] = experiment: Synergistic antibacterial activity against Acinetobacter baumannii AYE assessed as fold change in rifampicin MIC at <=0.25 times MIC incubated for overnight by microbroth dilution checkerboard assay relative to rifampicin alone; format: functional
In short: (§1)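 Checkerboard microdilution under MIC conditions (TSB, overnight, 37 °C). Two-fold series of each agent were combined on one plate before bacteria were added, and single-agent MICs were measured on the same plate. FIC = sum of combination MIC/alone MIC for each agent, taken from the most synergistic well. Three independent repeats, mean ± SD. ≤0.5 was taken as strong synergy and 0.5–<1 as weak.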

Klebsiella pneumoniae [2] = experiment: Synergistic antibacterial activity against […] Klebsiella pneumoniae M6 assessed as rifampicin MIC at <=0.25 times MIC incubated for overnight by microbroth dilution checkerboard assay; format: functional
In short: (§2)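 Checkerboard run under the MIC conditions (TSB, overnight, 37 °C). Antibiotic and lipoguanidine 2-fold series were combined on one plate before bacteria were added. Growth/no-growth was scored as for the MIC (<0.1 OD600). Single-agent MICs were measured on the same plates. Three independent repeats were done.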

Pseudomonas aeruginosa [3] = experiment: Synergistic antibacterial activity against Pseudomonas aeruginosa PAO1 assessed as novobiocin MIC at <=0.25 times MIC incubated for overnight by microbroth dilution checkerboard assay; format: functional
In short: (§3)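 Checkerboard microdilution in Tryptic Soy Broth, run like the MIC assay. Overnight TSB cultures were back-diluted to OD 0.01 and added 1:1 to the combined two-fold series of both agents, then incubated overnight at 37 °C. Growth/no-growth was called at <0.1 OD600. MICs alone were read on the same plates. FIC index came from the most synergistic well; three independent repeats, mean ± SD.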

Escherichia coli [4] = experiment: Synergistic antibacterial activity against Escherichia coli NCTC 12923 assessed as rifampicin MIC at <=0.25 times MIC incubated for overnight by microbroth dilution checkerboard assay; format: functional; in short: as §1
Escherichia coli [5] = experiment: Antibacterial activity against Escherichia coli NCTC 12923 assessed as bacterial growth inhibition incubated for overnight by microbroth dilution method; format: functional
In short: (§4)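 Broth microdilution in Tryptic Soy Broth. DMSO stocks were diluted in TSB as 2-fold series. Overnight TSB cultures were back-diluted to OD 0.01 and mixed 1:1 with compound. Incubation was overnight at 37 °C. MIC was the lowest concentration without visible growth (<0.1 OD600). DMSO vehicle was checked at equivalent concentrations.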

Acinetobacter baumannii [6] = experiment: Synergistic antibacterial activity against Acinetobacter baumannii AYE assessed as rifampicin MIC at <=0.25 times MIC incubated for overnight by microbroth dilution checkerboard assay; format: functional; in short: as §1
Acinetobacter baumannii [7] = experiment: Antibacterial activity against Acinetobacter baumannii ATCC 17978 assessed as bacterial growth inhibition incubated for overnight by microbroth dilution method; format: functional; in short: as §4
Acinetobacter baumannii [8] = experiment: Synergistic antibacterial activity against Acinetobacter baumannii ATCC 17978 assessed as fold change in novobiocin MIC at <=0.25 times MIC incubated for overnight by microbroth dilution checkerboard assay relative to novobiocin alone; format: functional; in short: as §1
Pseudomonas aeruginosa [9] = experiment: Antibacterial activity against Pseudomonas aeruginosa PAO1 assessed as bacterial growth inhibition incubated for overnight by microbroth dilution method; format: functional; in short: as §4
Klebsiella pneumoniae [10] = experiment: Synergistic antibacterial activity against Klebsiella pneumoniae M6 assessed as fold change in novobiocin MIC at <=0.25 times MIC incubated for overnight by microbroth dilution checkerboard assay relative to novobiocin alone; format: functional; in short: as §1
Acinetobacter baumannii [11] = experiment: Synergistic antibacterial activity against Acinetobacter baumannii AYE assessed as novobiocin MIC at <=0.25 times MIC incubated for overnight by microbroth dilution checkerboard assay; format: functional; in short: as §1
Pseudomonas aeruginosa [12] = experiment: Synergistic antibacterial activity against Pseudomonas aeruginosa NCTC 13437 assessed as rifampicin MIC at <=0.25 times MIC incubated for overnight by microbroth dilution checkerboard assay; format: functional; in short: as §3
Klebsiella pneumoniae [13] = experiment: Synergistic antibacterial activity against Klebsiella pneumoniae NCTC 13368 assessed as fold change in rifampicin MIC at <=0.25 times MIC incubated for overnight by microbroth dilution checkerboard assay relative to rifampicin alone; format: functional; in short: as §2
Klebsiella pneumoniae [14] = experiment: Antibacterial activity against ESBL Klebsiella pneumoniae NCTC 13368 assessed as bacterial growth inhibition incubated for overnight by microbroth dilution method
Escherichia coli [15] = experiment: Synergistic antibacterial activity against Escherichia coli NCTC 12923 assessed as fold change in rifampicin MIC at <=0.25 times MIC incubated for overnight by microbroth dilution checkerboard assay relative to rifampicin alone; format: functional; in short: as §1
Pseudomonas aeruginosa [16] = experiment: Synergistic antibacterial activity against Pseudomonas aeruginosa NCTC 13437 assessed as novobiocin MIC at <=0.25 times MIC incubated for overnight by microbroth dilution checkerboard assay; format: functional; in short: as §3
Pseudomonas aeruginosa [17] = experiment: Synergistic antibacterial activity against Pseudomonas aeruginosa NCTC 13437 assessed as fold change in rifampicin MIC at <=0.25 times MIC incubated for overnight by microbroth dilution checkerboard assay relative to rifampicin alone; format: functional; in short: as §3
Escherichia coli [18] = experiment: Synergistic antibacterial activity against Escherichia coli NCTC 12923 assessed as novobiocin MIC at <=0.25 times MIC incubated for overnight by microbroth dilution checkerboard assay; format: functional; in short: as §1
Klebsiella pneumoniae [19] = experiment: Synergistic antibacterial activity against […] Klebsiella pneumoniae NCTC 13368 assessed as novobiocin MIC at <=0.25 times MIC incubated for overnight by microbroth dilution checkerboard assay; format: functional; in short: as §2
Klebsiella pneumoniae [20] = experiment: Antibacterial activity against Klebsiella pneumoniae M6 assessed as bacterial growth inhibition incubated for overnight by microbroth dilution method
Acinetobacter baumannii [21] = experiment: Antibacterial activity against Acinetobacter baumannii AYE assessed as bacterial growth inhibition incubated for overnight by microbroth dilution method; format: functional; in short: as §4
Pseudomonas aeruginosa [22] = experiment: Synergistic antibacterial activity against Pseudomonas aeruginosa NCTC 13437 assessed as fold change in novobiocin MIC at <=0.25 times MIC incubated for overnight by microbroth dilution checkerboard assay relative to novobiocin alone; format: functional; in short: as §1
Pseudomonas aeruginosa [23] = experiment: Synergistic antibacterial activity against Pseudomonas aeruginosa PAO1 assessed as fold change in novobiocin MIC at <=0.25 times MIC incubated for overnight by microbroth dilution checkerboard assay relative to novobiocin alone; format: functional; in short: as §3
Acinetobacter baumannii [24] = experiment: Synergistic antibacterial activity against Acinetobacter baumannii ATCC 17978 assessed as novobiocin MIC at <=0.25 times MIC incubated for overnight by microbroth dilution checkerboard assay; format: functional; in short: as §1
Klebsiella pneumoniae [25] = experiment: Synergistic antibacterial activity against Klebsiella pneumoniae NCTC 13368 assessed as rifampicin MIC at <=0.25 times MIC incubated for overnight by microbroth dilution checkerboard assay; format: functional; in short: as §1
Pseudomonas aeruginosa [26] = experiment: Synergistic antibacterial activity against Pseudomonas aeruginosa PAO1 assessed as rifampicin MIC at <=0.25 times MIC incubated for overnight by microbroth dilution checkerboard assay; format: functional; in short: as §3
Pseudomonas aeruginosa [27] = experiment: Antibacterial activity against Pseudomonas aeruginosa NCTC 13437 assessed as bacterial growth inhibition incubated for overnight by microbroth dilution method; format: functional; in short: as §4
Acinetobacter baumannii [28] = experiment: Synergistic antibacterial activity against Acinetobacter baumannii ATCC 17978 assessed as rifampicin MIC at <=0.25 times MIC incubated for overnight by microbroth dilution checkerboard assay; format: functional; in short: as §1
Pseudomonas aeruginosa [29] = experiment: Synergistic antibacterial activity against Pseudomonas aeruginosa PAO1 assessed as fold change in rifampicin MIC at <=0.25 times MIC incubated for overnight by microbroth dilution checkerboard assay relative to rifampicin alone; format: functional; in short: as §3
Acinetobacter baumannii [30] = experiment: Synergistic antibacterial activity against Acinetobacter baumannii ATCC 17978 assessed as fold change in rifampicin MIC at <=0.25 times MIC incubated for overnight by microbroth dilution checkerboard assay relative to rifampicin alone; format: functional; in short: as §1
Acinetobacter baumannii [31] = experiment: Synergistic antibacterial activity against Acinetobacter baumannii AYE assessed as fold change in novobiocin MIC at <=0.25 times MIC incubated for overnight by microbroth dilution checkerboard assay relative to novobiocin alone; format: functional; in short: as §1
Klebsiella pneumoniae [32] = experiment: Synergistic antibacterial activity against Klebsiella pneumoniae NCTC 13368 assessed as fold change in novobiocin MIC at <=0.25 times MIC incubated for overnight by microbroth dilution checkerboard assay relative to novobiocin alone; format: functional; in short: as §1
Erythrocyte = experiment: Hemolytic activity in human Red blood cells at 512 microg/ml measured after 1 hrs by absorbance based assay; format: toxicity, cell-based; settings: dose 512 µg/ml
In short: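 Titrations in PBS were incubated with freshly collected human red blood cells for 1 h at 37 °C. Controls were 0.1% Triton-X-100 (full lysis) and PBS alone (no lysis). After centrifugation, supernatant OD550 was read. % haemolysis = (AP−AB)/(AC−AB)×100. Data are means and standard error of three biological replicates.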

Klebsiella pneumoniae [33] = experiment: Synergistic antibacterial activity against […] Klebsiella pneumoniae M6 assessed as novobiocin MIC at <=0.25 times MIC incubated for overnight by microbroth dilution checkerboard assay; format: functional; in short: as §2
Escherichia coli [34] = experiment: Synergistic antibacterial activity against Escherichia coli NCTC 12923 assessed as fold change in novobiocin MIC at <=0.25 times MIC incubated for overnight by microbroth dilution checkerboard assay relative to novobiocin alone; format: functional; in short: as §1

## CCCCCCCCCCNC(=N)NCCCCNC(=N)N
Acinetobacter baumannii [1]
  fold change (FC): >=4
Klebsiella pneumoniae [2]
  MIC: ≤ 0.125 µg/mL
Pseudomonas aeruginosa [3]
  MIC: 4 µg/mL
Escherichia coli [4]
  MIC: ≤ 0.125 µg/mL
Escherichia coli [5]
  MIC: 64 µg/mL (≈ 205 µM)
Acinetobacter baumannii [6]
  MIC: ≤ 0.125 µg/mL
Acinetobacter baumannii [7]
  MIC: > 128 µg/mL
Acinetobacter baumannii [8]
  fold change (FC): >=4
Pseudomonas aeruginosa [9]
  MIC: 64 µg/mL (≈ 205 µM)
Klebsiella pneumoniae [10]
  fold change (FC): >=4
Acinetobacter baumannii [11]
  MIC: 0.125 µg/mL
Pseudomonas aeruginosa [12]
  MIC: ≤ 0.125 µg/mL
Klebsiella pneumoniae [13]
  fold change (FC): >=4
Klebsiella pneumoniae [14]
  MIC: > 128 µg/mL
Escherichia coli [15]
  fold change (FC): >=4
Pseudomonas aeruginosa [16]
  MIC: 4 µg/mL
Pseudomonas aeruginosa [17]
  fold change (FC): >=4
Escherichia coli [18]
  MIC: 2 µg/mL
Klebsiella pneumoniae [19]
  MIC: 8 µg/mL
Klebsiella pneumoniae [20]
  MIC: > 128 µg/mL
Acinetobacter baumannii [21]
  MIC: > 128 µg/mL
Pseudomonas aeruginosa [22]
  fold change (FC): >=4
Pseudomonas aeruginosa [23]
  fold change (FC): >=4
Acinetobacter baumannii [24]
  MIC: 0.125 µg/mL
Klebsiella pneumoniae [25]
  MIC: ≤ 0.125 µg/mL
Pseudomonas aeruginosa [26]
  MIC: 2 µg/mL
Pseudomonas aeruginosa [27]
  MIC: > 128 µg/mL
Acinetobacter baumannii [28]
  MIC: ≤ 0.125 µg/mL
Pseudomonas aeruginosa [29]
  fold change (FC): >=4
Acinetobacter baumannii [30]
  fold change (FC): >=4
Acinetobacter baumannii [31]
  fold change (FC): >=4
Klebsiella pneumoniae [32]
  fold change (FC): >=4
Erythrocyte
  Activity: Toxic
Klebsiella pneumoniae [33]
  MIC: 1 µg/mL
Escherichia coli [34]
  fold change (FC): >=4
